According to article PMC5470083 (Molecular imaging, 2016):
Where two headings read alike, the source gives them in different places. One block for each compound: values may come before it.

Columns and labels:
tau (NFTs) [1] = biological target: T1, tau (NFTs) (Homo sapiens, UniProt P10636); assay type: binding; settings: 1 µmol/L compound, human AD slices, n = 3
Target sequence in this assay (P10636 623-708 limits assumed): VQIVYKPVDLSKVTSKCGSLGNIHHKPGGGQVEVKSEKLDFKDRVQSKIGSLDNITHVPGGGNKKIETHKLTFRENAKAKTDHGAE

PHF tau = PHF tau (Homo sapiens, UniProt P10636); assay type: binding
amyloid plaques = amyloid plaques (Homo sapiens, UniProt P05067); assay type: binding
amyloid plaques, sequence (P05067 672-711 limits assumed): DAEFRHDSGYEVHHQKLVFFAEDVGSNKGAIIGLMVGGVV

Aβ = Aβ (Homo sapiens, UniProt P05067); assay: In vitro autoradiography binding inhibition of [11C]PiB on human AD brain slices; settings: for % Block ± SD of tracer binding: 1 µmol/L compound, tracer 13 nmol/L [11C]PiB, human AD slices, n = 3
Aβ, sequence (P05067 672-711 limits assumed): as above

[2] = Biodistribution in normal NMRI mice; assay type: in vivo, mouse; settings: for %ID/g Blood / %ID/g Bone / %ID/g Brain / %ID/g Cerebellum / %ID/g Cerebrum / %ID/g Heart / %ID/g Kidneys / %ID/g Liver / %ID/g Lungs / %ID/g Muscle / %ID/g Pancreas / %ID/g Spleen: iv
Method in brief: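 Healthy male NMRI mice (30-40 g) under 2.5% isoflurane in O2 received about 0.9 MBq of 18F-labelled tracer by tail vein. They were decapitated at 2, 10, 30 and 60 min PI (n = 4/time point). Blood and organs were weighed and γ-counted. Blood, bone and muscle were taken as 7%, 12% and 40% of body mass. Blood clearance was calculated as the 2 min to 60 min activity ratio.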

[3] = Plasma radiometabolite analysis; assay type: in vivo, mouse; settings: normal mice
Method in brief: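 NMRI mice under isoflurane (2.5% in O2) received about 3.7 MBq of 18F-labelled tracer via a lateral tail vein. They were decapitated at 2, 10, 30 or 60 min PI (n = 3/time point). EDTA blood was kept on ice and spun at 2330 ×g for 10 min. Plasma (0.5 mL) was spiked with 10 µg authentic unlabelled compound and run on C18 HPLC. Fractions were γ-counted for % intact tracer, reported as mean ± SD.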

[4] = Perfused brain radiometabolite analysis; assay type: in vivo, mouse; settings: normal mice
tau (NFTs) [5] = biological target: T1, tau (NFTs); assay type: binding
Target sequence in this assay (P10636 623-695 limits assumed): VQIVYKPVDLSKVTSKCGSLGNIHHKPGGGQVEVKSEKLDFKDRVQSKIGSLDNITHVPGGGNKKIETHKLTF

NFTs = settings: autoradiography on human AD brain tissue sections; ref [8],[11]; cited from earlier work
[6] = read-out: % Block ± SD of tracer binding
[7] = read-out: Inhibition of [11C]PiB binding, summary statements

PHF tau, sequence (P10636 623-695 limits assumed): as above

Compound: COc1ccc(CCN2CCC(Nc3nc4ccccc4n3Cc3ccc(F)cc3)CC2)cc1 [Astemizole]
Ki (PHF tau): > 4 µM | Ki (amyloid plaques): > 4.4 µM

Compound: Cc1c(OCC(F)(F)F)ccnc1C[S+]([O-])c1nc2ccccc2[nH]1 (stereo not shown) [Lansoprazole]
Ki (PHF tau): > 4 µM | Ki (amyloid plaques): > 4.4 µM

Compound: [11CH3]Nc1ccc(-c2nc3ccc(O)cc3s2)cc1 [PiB, 2-[4-([^11C]methylamino)phenyl]benzothiazol-6-ol]
% Block ± SD of tracer binding (Aβ): 57 ± 0.0% | Ki (PHF tau): 0.129 µM

Compound: [18F]c1ccc(-c2ccc3c(c2)[nH]c2ccncc23)cn1 [T807, 7-[6-[^18F]fluoropyridin-3-yl]-5H-pyrido-[4,3-b]indole]
%ID/g Blood ([2]; blood, 2 min PI): 1.5 ± 0.2 %ID/g | 2/60 min activity ratio Blood (clearance from blood) ([2]; blood, 2 min to 60 min activity ratio): 2.5 | %ID/g Blood ([2]; blood, 10 min PI): 0.7 ± 0.0 %ID/g | %ID/g Blood ([2]; blood, 30 min PI): 0.7 ± 0.1 %ID/g | %ID/g Blood ([2]; blood, 60 min PI): 0.6 ± 0.1 %ID/g | %ID/g Bone ([2]; 2 min PI): 0.1 ± 0.1 %ID/g | %ID/g Bone ([2]; 10 min PI): 1.4 ± 0.2 %ID/g | %ID/g Bone ([2]; 60 min PI): 0.1 ± 0.0 %ID/g | %ID/g Brain ([2]; brain, 2 min PI): 7.5 ± 1.1 %ID/g | 2/60 min activity ratio Brain ([2]; brain, 2 min to 60 min activity ratio): 18.3 | %ID/g Brain ([2]; brain, 10 min PI): 2.6 ± 0.5 %ID/g | %ID/g Brain ([2]; brain, 30 min PI): 0.8 ± 0.4 %ID/g | %ID/g Brain ([2]; brain, 60 min PI): 0.4 ± 0.2 %ID/g | %ID/g Cerebellum ([2]; 2 min PI): 8.5 ± 1.4 %ID/g | %ID/g Cerebellum ([2]; 10 min PI): 2.4 ± 0.5 %ID/g | %ID/g Cerebellum ([2]; 30 min PI): 0.8 ± 0.4 %ID/g | %ID/g Cerebellum ([2]; 60 min PI): 0.4 ± 0.2 %ID/g | %ID/g Cerebrum ([2]; 2 min PI): 7.2 ± 1.0 %ID/g | %ID/g Cerebrum ([2]; 10 min PI): 2.6 ± 0.5 %ID/g | %ID/g Cerebrum ([2]; 30 min PI): 0.8 ± 0.4 %ID/g | %ID/g Cerebrum ([2]; 60 min PI): 0.4 ± 0.2 %ID/g | %ID/g Heart ([2]; 2 min PI): 6.8 ± 0.9 %ID/g | %ID/g Heart ([2]; 10 min PI): 2.1 ± 0.3 %ID/g | %ID/g Heart ([2]; 30 min PI): 1.3 ± 0.3 %ID/g | %ID/g Heart ([2]; 60 min PI): 1.0 ± 0.1 %ID/g | %ID/g Kidneys ([2]; 2 min PI): 35.9 ± 6.2 %ID/g | %ID/g Kidneys ([2]; 10 min PI): 25.6 ± 3.0 %ID/g | %ID/g Kidneys ([2]; 30 min PI): 15.8 ± 5.0 %ID/g | %ID/g Kidneys ([2]; 60 min PI): 13.0 ± 2.6 %ID/g | %ID/g Liver ([2]; 2 min PI): 12.6 ± 2.4 %ID/g | %ID/g Liver ([2]; 10 min PI): 14.6 ± 1.0 %ID/g | %ID/g Liver ([2]; 30 min PI): 20.7 ± 1.8 %ID/g | %ID/g Liver ([2]; 60 min PI): 18.1 ± 2.2 %ID/g | %ID/g Lungs ([2]; 2 min PI): 25.1 ± 11.9 %ID/g | %ID/g Lungs ([2]; 10 min PI): 4.2 ± 1.8 %ID/g | %ID/g Lungs ([2]; 30 min PI): 3.9 ± 1.2 %ID/g | %ID/g Lungs ([2]; 60 min PI): 2.1 ± 0.7 %ID/g | %ID/g Muscle ([2]; 2 min PI): 3.0 ± 1.8 %ID/g | %ID/g Muscle ([2]; 10 min PI): 1.4 ± 0.3 %ID/g | %ID/g Muscle ([2]; 30 min PI): 0.6 ± 0.1 %ID/g | %ID/g Muscle ([2]; 60 min PI): 0.5 ± 0.1 %ID/g | %ID/g Pancreas ([2]; 2 min PI): 4.1 ± 2.2 %ID/g | %ID/g Pancreas ([2]; 10 min PI): 4.7 ± 0.7 %ID/g | %ID/g Pancreas ([2]; 30 min PI): 2.1 ± 0.8 %ID/g | %ID/g Pancreas ([2]; 60 min PI): 1.5 ± 0.6 %ID/g | %ID/g Spleen ([2]; 2 min PI): 15.7 ± 5.1 %ID/g | %ID/g Spleen ([2]; 10 min PI): 13.8 ± 12.5 %ID/g | %ID/g Spleen ([2]; 30 min PI): 3.8 ± 1.3 %ID/g | %ID/g Spleen ([2]; 60 min PI): 3.1 ± 1.7 %ID/g | Mean % ± SD of intact tracer, plasma ([3]; 2 min after injection, n = 3): 99 ± 1% | Mean % ± SD of intact tracer, plasma ([3]; 2 min after injection, n = 3, listed as [^18F]T807): 99% | Mean % ± SD of intact tracer, plasma ([3]; 10 min after injection, n = 3): 84 ± 5% | Mean % ± SD of intact tracer, plasma ([3]; 30 min after injection, n = 3): 60 ± 14% | Mean % ± SD of intact tracer, plasma ([3]; 30 min after injection, n = 3, listed as [^18F]T807): 60% | Mean % ± SD of intact tracer, plasma ([3]; 60 min after injection, n = 3): 45 ± 4% | Mean % ± SD of intact tracer, perfused brain ([4]; 10 min after injection, n = 3): 100 ± 0% | Mean % ± SD of intact tracer, perfused brain ([4]; 10 min after injection, n = 3, listed as [^18F]T807): ~100% | Mean % ± SD of intact tracer, perfused brain ([4]; 60 min after injection, n = 3): 99 ± 1% | Mean % ± SD of intact tracer, perfused brain ([4]; 60 min after injection, n = 3, listed as [^18F]T807): ~100% | % Block ± SD of tracer binding (tau (NFTs) [1]; tracer 7 nmol/L [18F]T808): 94 ± 0.0% | % Block ± SD of tracer binding (tau (NFTs) [5]; 1 µmol/L compound, tracer 28 nmol/L [18F]T807, human AD slices, n = 3): 88 ± 0.0% | inhibition at 1 µM (tau (NFTs) [5]; [6]): 88% | % Block ± SD of tracer binding (Aβ): 11 ± 0.1% | inhibition at 1 µM (Aβ; [6]): 11% | inhibition at 1 µM (Aβ; [7]): < 17% | Ki (PHF tau): 0.0011 µM | Ki (amyloid plaques): 0.247 µM | Kd (NFTs): 0.015 µM | fold higher binding affinity for NFTs over Aβ (NFTs): 25 fold

Continued, values first:

% Block ± SD of tracer binding (tau (NFTs) [1]; tracer 10 nmol/L [18F]T808): 29 ± 0.1%
Compound: 2-[4-(4-Fluorophenyl)phenyl]-1,3-benzothiazole [TAU3]

Ki (PHF tau): > 4 µM | Ki (amyloid plaques): > 4.4 µM
Compound: COc1ccc(-c2csc(NN=Cc3ccccc3)n2)cc1 [TAU4, 1-Benzylidene-2-(4-(4-methoxyphenyl)thiazol-2-yl)hydrazine]

Ki (PHF tau): > 4 µM | Ki (amyloid plaques): > 4.4 µM
Compound: COc1ccc(-c2csc(NN=Cc3ccccn3)n2)cc1 [TAU5, 2-(4-(4-Methoxyphenyl)thiazol-2-yl)-1-((pyridin-2-yl)methylene)hydrazine]

inhibition at 1 µM (Aβ; [6]): 0% | inhibition at 1 µM (Aβ; [7]): < 17% | Ki (PHF tau): > 4 µM | Ki (amyloid plaques): > 4.4 µM
Compound: COc1ccc(-c2ccc3c(c2)[nH]c2ccncc23)cn1 [TAU6, 2-Methoxy-5-{5H-pyrido[4,3-b]indol-7-yl}pyridine]

inhibition at 1 µM (Aβ; [6]): 0% | Ki (PHF tau): 0.014 µM | Ki (amyloid plaques): 0.0049 µM
Compound: COc1ccc(-c2ccc3c(c2)[nH]c2ccncc23)cc1 [TAU7, 7-(4-Methoxyphenyl)-5H-pyrido[4,3-b]indole]

inhibition at 1 µM (Aβ; [6]): 0% | Ki (PHF tau): > 4 µM | Ki (amyloid plaques): > 4.4 µM
Compound: COC(=O)c1ccc(-c2ccc3c(c2)[nH]c2ccncc23)cn1 [TAU8, Methyl 5-{5H-pyrido[4,3-b]indol-7-yl}pyridine-2-carboxylate]

% Block ± SD of tracer binding (tau (NFTs) [1]; tracer 10 nmol/L [18F]T808): 48 ± 0.0%
Compound: Methyl 2-(4-nitrophenyl)benzo[d]thiazole-6-carboxylate [TAU2]
